Test results from the RNAGym collection of RNA variant scans (doi:10.1126/science.aae0568).
This sample holds only a part of the variants without activity.

B1: tRNA (parent)
chain: GUUCCGUUGGCGUAAUGGUAACGCGUCUCCCUCCUAAGGAGAAGACUGCGGGUUCGAGUCCCGUACGGAACG

Variants of: B1
Test: yeast fitness relative to wild type (ratio to wild type); higher = fitter; tRNA-Arg(CCU), competitive growth, 37 C, YPD
Outline: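 For this measurement, the tRNA-Arg(CCU) gene was varied by chemical synthesis at a 3% per-site mutation rate across 69 sites, and each variant was placed at the native genomic locus in Saccharomyces cerevisiae. The pooled strains went through a 24-hour competition in YPD at 37°C in six parallel replicates, with amplicons from start and end populations read by 100-nucleotide paired-end sequencing. Darwinian fitness relative to wild type followed from the change in each genotype's frequency. Genotypes needed ≥ 100 starting reads, and estimates < 0.5 were set to 0.5.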

Row | Variant | yeast fitness
1 | GUUCCGUUGGCGUAAUGGUAACGCCUCUCCCUCCUAAGGAGAAGACUGCGGGUUCGAGUCACGUAUGGAACG [G25C C61A C66U] | ≤ 0.5
2 | GUUCCGUUGGCGUAAUGGUAACGCCUCUCCCUCCUAAGGAGAAGACUGCGGGUUCGAGUCCGGUACGGAACG [G25C C62G] | 0.877
3 | GUUCCGUUGGCGUAAUGGUAACGCCUCUCCCUCCUAAGGAGAAGACUGCGGGUUCGAGUCCCGUAAGGAACG [G25C C66A] | 0.677
4 | GUUCCGUUGGCGUAAUGGUAACGCCUCUCCCUCCUAAGGAGAAGACUGCGGGUUCGAGUCCCGUAGGGAACG [G25C C66G] | 0.639
5 | GUUCCGUUGGCGUAAUGGUAACGCCUCUCCCUCCUAAGGAGAAGACUGCGGGUUCGAGUCCCGUAUGGAACG [G25C C66U] | 0.972
6 | GUUCCGUUGGCGUAAUGGUAACGCCUCUCCCUCCUAAGGAGAAGACUGCGGGUUCGAGUCCCGUAUGGCACG [G25C C66U A69C] | 0.685
7 | GUUCCGUUGGCGUAAUGGUAACGCCUCUCCCUCCUAAAGAGAAGACUGCGGGUUCGAGUCCCGUACGGAACG [G25C G38A] | 0.951
8 | GUUCCGUUGGCGUAAUGGUAACGCCUCUCCCUCCUAACGAGAAGACUGUGGGUUCGUGUCCCGUAAGGAACG [G25C G38C C49U A57U C66A] | 0.571
9 | GUUCCGUUGGCGUAAUGGUAACGCCUCUCCCUCCUAACGAGAAGACUGCGGGUUCGAGUGCCGUACGGAACG [G25C G38C C60G] | 0.747
10 | GUUCCGUUGGCGUAAUGGUAACGCCUCUCCCUCCUAAGAAGAAGACUGCGGGUUCGAGUCCCGUACGGAACG [G25C G39A] | 0.787
11 | GUUCCGUUGGCGUAAUGGUAACGCCUCUCCCUCCUAAGAAGAAGACUGCGGGUUCGACUCCCGUACGGAACG [G25C G39A G58C] | 0.663
12 | GUUCCGUUGGCGUAAUGGUAACGCCUCUCCCUCCUAAGCAGAACACUGUGGGUUCGAGUUCCGUACGCAACG [G25C G39C G44C C49U C60U G68C] | ≤ 0.5
13 | GUUCCGUUGGCGUAAUGGUAACGCCUCUCCCUCCUAAGCAGAAGACUGCGGCUUCGACUCCCGUACGGAACG [G25C G39C G52C G58C] | ≤ 0.5
14 | GUUCCGUUGGCGUAAUGGUAACGCCUCUCCCUCCUAAGGACAAGACUGCGGGUUCGAGUCCCGUACGGAACG [G25C G41C] | 0.625
15 | GUUCCGUUGGCGUAAUGGUAACGCCUCUCCCUCCUAAGGACUAGACUGAGGGUUCGAGUCCCGUACGGAACG [G25C G41C A42U C49A] | ≤ 0.5
16 | GUUCCGUUGGCGUAAUGGUAACGCCUCUCCCUCCUAAGGACAAGACUGCGGGUUCGAGUCCCGUACGGACCG [G25C G41C A70C] | 0.559
17 | GUUCCGUUGGCGUAAUGGUAACGCCUCUCCCUCCUAAGGACAAGAUUGCGGGUUCGAGUCCCGUAUGGAACG [G25C G41C C46U C66U] | ≤ 0.5
18 | GUUCCGUUGGCGUAAUGGUAACGCCUCUCCCUCCUAAGGACAAGACUCCGGGUUCGAGUCCCGUACGGAACG [G25C G41C G48C] | ≤ 0.5
19 | GUUCCGUUGGCGUAAUGGUAACGCCUCUCCCUCCUAAGGAGAAAACUGCGGGUUCGAGUCCCGUACGGAACG [G25C G44A] | 0.97

Row | Variant | yeast fitness
20 | GUUCCGUUGGCGUAAUGGUAACGCCUCUCCCUCCUAAGGAGAACACUGUGGGUUCGAGUCCCGUACGGAACG [G25C G44C C49U] | 0.505
21 | GUUCCGUUGGCGUAAUGGUAACGCCUCUCCCUCCUAAGGAGAAGACUACGGGUUCGAGUCCCGUACGGAACG [G25C G48A] | 0.951
22 | GUUCCGUUGGCGUAAUGGUAACGCCUCUCCCUCCUAAGGAGAAGACUACGGGUUCGAGUCCCAUACGGGACG [G25C G48A G63A A69G] | ≤ 0.5
23 | GUUCCGUUGGCGUAAUGGUAACGCCUCUCCCUCCUAAGGAGAAGACUACGGGUUCGAGUCCCGUACGAAACG [G25C G48A G68A] | 0.564
24 | GUUCCGUUGGCGUAAUGGUAACGCCUCUCCCUCCUAAGGAGAAGACUGCAGGUUCGAGUCCCGUACGGAACG [G25C G50A] | 1
25 | GUUCCGUUGGCGUAAUGGUAACGCCUCUCCCUCCUAAGGAGAAGACUGCCGGUUCAAAUCCCGUACGGAACG [G25C G50C G56A G58A] | ≤ 0.5
26 | GUUCCGUUGGCGUAAUGGUAACGCCUCUCCCUCCUAAGGAGAAGACUGCGAGUUCGAGUCCCGUACGGAACG [G25C G51A] | 1.01
27 | GUUCCGUUGGCGUAAUGGUAACGCCUCUCCCUCCUAAGGAGAAGACUGCGAGUUCGAGUCCCGUGCGGAACG [G25C G51A A65G] | 0.742
28 | GUUCCGUUGGCGUAAUGGUAACGCCUCUCCCUCCUAAGGAGAAGACUGCGGAUUCGAGUCCCGUACGGAACG [G25C G52A] | 0.748
29 | GUUCCGUUGGCGUAAUGGUAACGCCUCUCCCUCCUAAGGAGAAGACUGCGGGUUCGACUCCCGUUCGGAACG [G25C G58C A65U] | 0.928
30 | GUUCCGUUGGCGUAAUGGUAACGCCUCUCCCUCCUAAGGAGAAGACUGCGGGUUCGAGUCCCAUACGGAACG [G25C G63A] | 0.955
31 | GUUCCGUUGGCGUAAUGGUAACGCCUCUCCCUCCUAAGGAGAAGACUGCGGGUUCGAGUCCCGUACAGAACG [G25C G67A] | 1.01
32 | GUUCCGUUGGCGUAAUGGUAACGCCACUCCCUCCUAAGGAGAAGACUGCGGGUUCGAGUCACGUACGGAACG [G25C U26A C61A] | ≤ 0.5
33 | GUUCCGUUGGCGUAAUGGUAACGCCACUCCCUCCCAAGGAGAAGACUGCGGGUUCGAGUCCCGUACGGAACG [G25C U26A U35C] | ≤ 0.5
34 | GUUCCGUUGGCGUAAUGGUAACGCCGCUCCCUCCUAAGGAGAAGAGUGCGGGUUCGAGUCCGGUACGGAACG [G25C U26G C46G C62G] | ≤ 0.5
35 | GUUCCGUUGGCGUAAUGGUAACGCCGCUCCCUCCUAAGGAGAAGAGUGCGAGUUCGAGUCCCGUACGGAUCG [G25C U26G C46G G51A A70U] | ≤ 0.5
36 | GUUCCGUUGGCGUAAUGGUAACGCCUCCCCCUCCUAAGGAGAAGACUGCGGGUUCGAGUCCCGUACGGAACG [G25C U28C] | 0.79
37 | GUUCCGUUGGCGUAAUGGUAACGCCUCCCCCUCCUAAGGAGAAGACUGCGGGUUCGAGUCCCGUACGGGCCG [G25C U28C A69G A70C] | ≤ 0.5
38 | GUUCCGUUGGCGUAAUGGUAACGCCUCCCCCUCCUAAGGAGAAGACUGCGGGUUCGAGUCCCGUACGGACCG [G25C U28C A70C] | 0.563
